Measured values: ChEMBL document CHEMBL4196166 (J Med Chem, 2018)
Activity calls are given as the source filed them.

How the values were obtained:
[1] = molecular target: Adenosine receptor A2a (Homo sapiens) (UniProt P29274); test: Displacement of [3H]ZM241385 from human wild type adenosine A2A receptor at 10 uM
Outline: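 Compounds tested at 10 µM for displacement of 2.5 nM [3H]ZM241385 from human wild-type A2A receptor. Total binding taken without inhibitor. Nonspecific binding defined with 100 µM NECA. At least three independent experiments, each in duplicate. Mean ± SEM.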

Homo sapiens [2] = test: Antimetastatic activity against human PSC xenografted in BALB/c nu/nu mouse co-implanted with human AsPC1 cells assessed as reduction in metastasis lesions in liver at 10 mg/kg/day, ip measured after 28 days post first dose by microscopic analysis; assay type: functional, organism-based
Outline: (§1)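 Female athymic BALB/c nu/nu mice, 6–8 weeks old. 1×10^6 AsPC-1 and 1×10^6 human pancreatic stellate cells in 50 µL PBS injected into the pancreatic tail. Treatment randomized on day 7 (n = 4/group) for 4 weeks: 10 mg/kg/day ip in 50 mM sodium acetate pH 5.5/10% DMSO/1% Kolliphor HS-15, or gemcitabine 75 mg/kg by oral gavage twice weekly, or vehicle. At kill, liver scored for visible macrometastases, fixed in formalin, and 4 µm sections stained with H&E. Chi-square test.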

Plasma kallikrein = Plasma kallikrein (Homo sapiens, UniProt P03952); test: Inhibition of plasma kallikrein (unknown origin) at 10 nM to 33.3 uM after 30 mins by gel-based ABPP assay
Chain of Plasma kallikrein (P03952 20-390 limits assumed): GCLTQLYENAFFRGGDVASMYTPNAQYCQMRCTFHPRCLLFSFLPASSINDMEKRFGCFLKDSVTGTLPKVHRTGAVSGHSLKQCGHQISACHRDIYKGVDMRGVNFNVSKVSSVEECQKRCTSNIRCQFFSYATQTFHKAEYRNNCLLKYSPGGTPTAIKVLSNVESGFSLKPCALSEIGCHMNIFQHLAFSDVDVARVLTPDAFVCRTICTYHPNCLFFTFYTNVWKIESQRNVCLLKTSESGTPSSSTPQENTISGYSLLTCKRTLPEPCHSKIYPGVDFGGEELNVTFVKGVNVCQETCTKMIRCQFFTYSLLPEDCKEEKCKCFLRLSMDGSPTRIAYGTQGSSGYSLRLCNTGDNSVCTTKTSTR
Chain of Plasma kallikrein (P03952 391-638 limits assumed): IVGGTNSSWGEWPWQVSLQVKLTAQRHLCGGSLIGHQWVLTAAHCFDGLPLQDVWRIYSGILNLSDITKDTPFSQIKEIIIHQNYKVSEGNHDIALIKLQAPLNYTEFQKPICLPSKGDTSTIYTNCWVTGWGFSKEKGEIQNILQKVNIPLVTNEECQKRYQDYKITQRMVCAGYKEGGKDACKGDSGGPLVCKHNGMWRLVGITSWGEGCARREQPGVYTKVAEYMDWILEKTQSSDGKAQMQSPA

ASPC1 = test: Antimetastatic activity against human AsPC1 cells xenografted in BALB/c nu/nu mouse co-implanted with human PSC assessed as reduction in metastasis lesions in liver at 10 mg/kg/day, ip measured after 28 days post first dose by haematoxylin and eosin staining-based microscopic analysis; assay type: functional, organism-based; outline: as §1
Homo sapiens [3] = test: Antimetastatic activity against human PSC xenografted in BALB/c nu/nu mouse co-implanted with human AsPC1 cells assessed as reduction in metastasis lesions in liver at 10 mg/kg/day, ip measured after 28 days post first dose by haematoxylin and eosin staining-based microscopic analysis; assay type: functional, organism-based; outline: as §1
[4] = molecular target: Complement C1s subcomponent (Homo sapiens) (UniProt P09871); test: Inhibition of C1S (unknown origin) at 10 nM to 33.3 uM after 30 mins by gel-based ABPP assay
Chain of Complement C1s subcomponent (Homo sapiens) (P09871 16-437 limits assumed): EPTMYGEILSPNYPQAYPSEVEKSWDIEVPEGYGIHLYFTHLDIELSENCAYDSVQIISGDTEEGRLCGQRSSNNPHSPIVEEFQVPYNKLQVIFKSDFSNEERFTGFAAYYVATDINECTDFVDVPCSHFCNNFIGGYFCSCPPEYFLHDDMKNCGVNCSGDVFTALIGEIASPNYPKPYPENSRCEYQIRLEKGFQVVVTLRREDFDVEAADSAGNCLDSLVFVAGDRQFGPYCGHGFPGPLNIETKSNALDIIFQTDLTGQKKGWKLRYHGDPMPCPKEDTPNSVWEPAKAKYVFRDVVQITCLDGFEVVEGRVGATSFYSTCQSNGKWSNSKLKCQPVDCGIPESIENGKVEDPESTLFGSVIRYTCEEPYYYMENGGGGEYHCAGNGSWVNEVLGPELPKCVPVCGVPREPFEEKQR
Chain of Complement C1s subcomponent (Homo sapiens) (P09871 438-688 limits assumed): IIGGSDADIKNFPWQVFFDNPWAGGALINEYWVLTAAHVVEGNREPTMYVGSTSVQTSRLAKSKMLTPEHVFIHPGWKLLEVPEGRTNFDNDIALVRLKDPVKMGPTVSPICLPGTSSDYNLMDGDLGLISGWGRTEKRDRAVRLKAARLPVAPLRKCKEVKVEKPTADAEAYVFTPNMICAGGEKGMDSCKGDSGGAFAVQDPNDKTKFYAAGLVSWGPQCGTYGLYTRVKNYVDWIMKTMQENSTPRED

[5] = molecular target: Transmembrane protease serine 11D (Homo sapiens) (UniProt O60235); test: Inhibition of transmembrane protease serine 11D (unknown origin) at 10 nM to 33.3 uM after 30 mins by gel-based ABPP assay
Chain of Transmembrane protease serine 11D (Homo sapiens) (O60235 1-186 limits assumed): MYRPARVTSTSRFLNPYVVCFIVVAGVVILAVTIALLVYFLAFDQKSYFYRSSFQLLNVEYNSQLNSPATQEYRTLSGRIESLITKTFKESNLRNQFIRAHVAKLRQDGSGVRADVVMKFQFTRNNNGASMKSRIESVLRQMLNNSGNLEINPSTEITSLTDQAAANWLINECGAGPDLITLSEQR
Chain of Transmembrane protease serine 11D (Homo sapiens) (O60235 187-418 limits assumed): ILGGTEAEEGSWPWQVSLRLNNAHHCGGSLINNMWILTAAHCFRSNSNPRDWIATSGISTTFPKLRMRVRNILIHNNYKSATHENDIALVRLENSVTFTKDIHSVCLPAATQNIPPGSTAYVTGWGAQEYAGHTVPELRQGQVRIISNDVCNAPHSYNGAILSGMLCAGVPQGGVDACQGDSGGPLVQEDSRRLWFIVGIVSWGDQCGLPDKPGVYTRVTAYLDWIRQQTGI

Plasminogen = Plasminogen (Homo sapiens, UniProt P00747); test: Inhibition of plasmin (unknown origin) at 10 nM to 33.3 uM after 30 mins by gel-based ABPP assay
Chain of Plasminogen (P00747 97-580 limits assumed): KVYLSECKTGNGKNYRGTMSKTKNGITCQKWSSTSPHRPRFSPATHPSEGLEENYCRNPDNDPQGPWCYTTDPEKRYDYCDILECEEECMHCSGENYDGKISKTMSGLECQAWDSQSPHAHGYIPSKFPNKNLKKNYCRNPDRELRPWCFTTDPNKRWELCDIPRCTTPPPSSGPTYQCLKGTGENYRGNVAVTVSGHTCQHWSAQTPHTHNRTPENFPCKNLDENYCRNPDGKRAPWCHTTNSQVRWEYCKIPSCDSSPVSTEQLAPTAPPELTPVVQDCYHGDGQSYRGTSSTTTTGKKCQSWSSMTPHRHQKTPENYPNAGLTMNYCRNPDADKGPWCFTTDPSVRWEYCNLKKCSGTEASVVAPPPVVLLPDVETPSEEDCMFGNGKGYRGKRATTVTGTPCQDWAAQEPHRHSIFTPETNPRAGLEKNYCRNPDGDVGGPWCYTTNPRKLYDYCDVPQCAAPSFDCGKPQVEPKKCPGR
Chain of Plasminogen (P00747 581-810 limits assumed): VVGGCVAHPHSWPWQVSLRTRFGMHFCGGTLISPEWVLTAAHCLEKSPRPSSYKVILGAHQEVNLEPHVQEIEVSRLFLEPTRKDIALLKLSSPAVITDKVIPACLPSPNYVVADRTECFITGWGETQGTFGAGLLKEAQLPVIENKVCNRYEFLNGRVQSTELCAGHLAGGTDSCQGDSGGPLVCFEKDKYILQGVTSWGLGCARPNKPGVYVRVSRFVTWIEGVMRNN

[6] = molecular target: Lysosomal Pro-X carboxypeptidase (Homo sapiens) (UniProt P42785); test: Inhibition of prolylcarboxypeptidase (unknown origin) at 10 nM to 33.3 uM after 30 mins by gel-based ABPP assay
Chain of Lysosomal Pro-X carboxypeptidase (Homo sapiens) (P42785 whole entry): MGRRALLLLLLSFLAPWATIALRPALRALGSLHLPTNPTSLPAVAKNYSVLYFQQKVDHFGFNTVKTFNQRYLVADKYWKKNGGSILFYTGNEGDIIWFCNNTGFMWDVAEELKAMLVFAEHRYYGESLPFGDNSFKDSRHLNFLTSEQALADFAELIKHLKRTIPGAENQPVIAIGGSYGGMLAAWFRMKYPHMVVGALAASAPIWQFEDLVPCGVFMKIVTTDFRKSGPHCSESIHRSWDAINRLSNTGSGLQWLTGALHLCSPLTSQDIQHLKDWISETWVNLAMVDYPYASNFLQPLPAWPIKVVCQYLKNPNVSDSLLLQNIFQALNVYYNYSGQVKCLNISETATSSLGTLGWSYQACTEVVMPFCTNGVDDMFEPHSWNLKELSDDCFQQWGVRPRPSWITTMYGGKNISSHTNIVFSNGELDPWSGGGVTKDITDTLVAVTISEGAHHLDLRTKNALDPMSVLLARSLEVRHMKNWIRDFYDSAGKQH

Chain of Adenosine receptor A2a (Homo sapiens) (P29274 whole entry): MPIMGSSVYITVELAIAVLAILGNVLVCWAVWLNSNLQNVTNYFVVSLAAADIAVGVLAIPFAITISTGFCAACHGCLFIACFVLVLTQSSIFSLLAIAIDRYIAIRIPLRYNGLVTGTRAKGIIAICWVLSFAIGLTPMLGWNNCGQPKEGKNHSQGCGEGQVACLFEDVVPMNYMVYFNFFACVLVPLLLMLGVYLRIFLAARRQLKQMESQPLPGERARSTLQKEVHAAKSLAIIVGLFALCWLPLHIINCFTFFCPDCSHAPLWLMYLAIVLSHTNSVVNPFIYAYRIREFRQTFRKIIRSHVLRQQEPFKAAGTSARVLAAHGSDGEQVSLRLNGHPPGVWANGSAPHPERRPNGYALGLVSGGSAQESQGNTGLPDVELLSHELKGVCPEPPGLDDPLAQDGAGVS

N=C(N)NC(=O)c1nc(Cl)c(N2CCCCCC2)nc1N [N,N-HEXAMETHYLENEAMILORIDE]
active: inhibition [1]

N=C(N)NC(=O)c1nc(-c2cc3ccccc3o2)c(N2CCCCCC2)nc1N
active: Activity (Homo sapiens [2]) | inhibition (Plasma kallikrein)

COc1ncc(-c2nc(C(=O)NC(=N)N)c(N)nc2N2CCCCCC2)cn1
active: Activity (ASPC1) | Activity (Homo sapiens [3]) | Activity (Homo sapiens [2]) | inhibition [4] | inhibition [5] | inhibition (Plasminogen) | inhibition [6] | inhibition (Plasma kallikrein)
